This note sets out measurements from ChEMBL document CHEMBL1667863, “Amino-benzosuberone: a novel warhead for selective inhibition of human aminopeptidase-N/CD13” (Bioorg Med Chem, 2011).

The target of data set [1] is T1, Leukotriene A-4 hydrolase (Homo sapiens, UniProt P09960).
T1 sequence (P09960 whole entry): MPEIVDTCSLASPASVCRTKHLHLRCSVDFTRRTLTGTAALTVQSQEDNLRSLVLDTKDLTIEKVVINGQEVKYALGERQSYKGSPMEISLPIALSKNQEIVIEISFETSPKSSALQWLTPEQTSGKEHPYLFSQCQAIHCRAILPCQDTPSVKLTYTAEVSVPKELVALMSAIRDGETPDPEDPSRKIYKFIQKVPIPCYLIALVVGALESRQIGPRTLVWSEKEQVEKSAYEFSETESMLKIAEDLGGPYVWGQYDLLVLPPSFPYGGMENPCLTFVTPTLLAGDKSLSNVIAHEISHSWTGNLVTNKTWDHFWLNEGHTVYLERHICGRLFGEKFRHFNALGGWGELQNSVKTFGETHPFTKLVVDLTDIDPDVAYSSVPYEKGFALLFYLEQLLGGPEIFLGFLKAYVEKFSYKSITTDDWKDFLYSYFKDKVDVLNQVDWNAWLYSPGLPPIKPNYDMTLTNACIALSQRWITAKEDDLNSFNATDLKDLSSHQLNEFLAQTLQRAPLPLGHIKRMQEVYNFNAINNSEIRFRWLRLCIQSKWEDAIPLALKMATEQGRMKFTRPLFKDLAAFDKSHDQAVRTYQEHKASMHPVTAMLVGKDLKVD
The experiment in a line: Inhibition of aminopeptidase activity of human leukotriene A4 hydrolase by Dixon plot analysis. The method in brief:
(§1)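 Compounds tested as racemates; IC50 obtained from Dixon plots, with substrate set at the Km of each enzyme.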

Data set [2] has as its target T2, Aminopeptidase N (Sus scrofa) (UniProt P15145).
T2 sequence (whole entry): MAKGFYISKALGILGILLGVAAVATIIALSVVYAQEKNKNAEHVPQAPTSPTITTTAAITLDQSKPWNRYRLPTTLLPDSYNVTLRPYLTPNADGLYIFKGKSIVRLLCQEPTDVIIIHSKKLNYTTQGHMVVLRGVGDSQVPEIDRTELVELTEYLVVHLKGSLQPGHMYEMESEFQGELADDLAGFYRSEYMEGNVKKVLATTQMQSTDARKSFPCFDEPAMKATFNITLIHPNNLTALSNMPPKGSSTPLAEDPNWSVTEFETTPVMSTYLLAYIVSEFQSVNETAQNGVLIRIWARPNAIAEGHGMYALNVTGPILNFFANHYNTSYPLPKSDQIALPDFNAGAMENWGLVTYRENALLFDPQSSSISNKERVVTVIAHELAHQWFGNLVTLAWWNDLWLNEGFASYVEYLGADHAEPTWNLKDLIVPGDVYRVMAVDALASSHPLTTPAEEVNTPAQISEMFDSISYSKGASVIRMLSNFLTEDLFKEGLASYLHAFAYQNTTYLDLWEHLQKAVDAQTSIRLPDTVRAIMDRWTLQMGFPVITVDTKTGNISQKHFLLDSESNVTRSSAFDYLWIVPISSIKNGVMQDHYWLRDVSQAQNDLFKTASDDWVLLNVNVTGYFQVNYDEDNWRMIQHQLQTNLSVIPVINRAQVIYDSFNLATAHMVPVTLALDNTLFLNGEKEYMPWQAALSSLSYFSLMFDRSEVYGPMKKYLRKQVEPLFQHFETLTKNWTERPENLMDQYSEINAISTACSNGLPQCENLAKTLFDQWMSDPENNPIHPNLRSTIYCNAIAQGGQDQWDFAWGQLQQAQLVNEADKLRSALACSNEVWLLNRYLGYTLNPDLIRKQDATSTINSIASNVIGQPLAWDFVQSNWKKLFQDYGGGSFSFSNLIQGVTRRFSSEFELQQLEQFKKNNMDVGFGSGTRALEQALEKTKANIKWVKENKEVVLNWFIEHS
The experiment in a line: Inhibition of porcine kidney aminopeptidase N at 2 uM after 8 hrs. Put shortly:
(§2)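 Porcine kidney APN (3 milliunits, added to start the reaction) in 20 mM Tris-HCl pH 7.5 at 25 °C; substrate leucine-para-nitroanilide 0.2 mM; para-nitroaniline release followed at 405 nm for up to 10 h; inhibitor at 2 µM; velocities compared with a no-inhibitor control.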

Data set [3] can be described thus: Inhibition of Aeromonas proteolytica aminopeptidase by Dixon plot analysis. Details: species or system Vibrio proteolyticus. Put shortly:
as §1

Data set [4] deals with T2, Aminopeptidase N (Sus scrofa). The experiment in a line: Inhibition of porcine kidney aminopeptidase N at 2 uM after 1 hr. The method in brief:
as §2

For the next data set, the target named is T3, Cytosol aminopeptidase (Bos taurus, UniProt P00727).
T3 sequence (P00727 whole entry): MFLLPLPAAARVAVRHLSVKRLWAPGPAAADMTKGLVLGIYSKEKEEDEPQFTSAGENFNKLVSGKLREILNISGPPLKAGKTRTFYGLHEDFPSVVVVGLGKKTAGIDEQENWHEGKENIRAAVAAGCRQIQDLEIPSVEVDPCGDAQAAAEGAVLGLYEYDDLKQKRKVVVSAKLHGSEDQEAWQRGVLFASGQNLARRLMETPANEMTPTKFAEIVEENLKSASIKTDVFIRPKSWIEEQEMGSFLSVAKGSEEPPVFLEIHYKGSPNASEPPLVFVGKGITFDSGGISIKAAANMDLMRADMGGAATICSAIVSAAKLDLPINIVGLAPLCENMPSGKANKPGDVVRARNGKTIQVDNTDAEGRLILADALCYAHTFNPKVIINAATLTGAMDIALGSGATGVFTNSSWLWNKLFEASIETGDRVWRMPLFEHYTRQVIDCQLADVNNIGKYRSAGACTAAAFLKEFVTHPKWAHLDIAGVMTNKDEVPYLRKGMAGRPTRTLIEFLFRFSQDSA
The experiment in a line: Inhibition of bovine lens cytosolic leucine aminopeptidase by Dixon plot analysis. Details: species or system Lens of camera-type eye. The method in brief:
as §1

For a further data set, the target named is Aminopeptidase N (Homo sapiens, UniProt P15144). The experiment in a line: Inhibition of human aminopeptidase N by Dixon plot analysis.
Chain of Aminopeptidase N (P15144 whole entry): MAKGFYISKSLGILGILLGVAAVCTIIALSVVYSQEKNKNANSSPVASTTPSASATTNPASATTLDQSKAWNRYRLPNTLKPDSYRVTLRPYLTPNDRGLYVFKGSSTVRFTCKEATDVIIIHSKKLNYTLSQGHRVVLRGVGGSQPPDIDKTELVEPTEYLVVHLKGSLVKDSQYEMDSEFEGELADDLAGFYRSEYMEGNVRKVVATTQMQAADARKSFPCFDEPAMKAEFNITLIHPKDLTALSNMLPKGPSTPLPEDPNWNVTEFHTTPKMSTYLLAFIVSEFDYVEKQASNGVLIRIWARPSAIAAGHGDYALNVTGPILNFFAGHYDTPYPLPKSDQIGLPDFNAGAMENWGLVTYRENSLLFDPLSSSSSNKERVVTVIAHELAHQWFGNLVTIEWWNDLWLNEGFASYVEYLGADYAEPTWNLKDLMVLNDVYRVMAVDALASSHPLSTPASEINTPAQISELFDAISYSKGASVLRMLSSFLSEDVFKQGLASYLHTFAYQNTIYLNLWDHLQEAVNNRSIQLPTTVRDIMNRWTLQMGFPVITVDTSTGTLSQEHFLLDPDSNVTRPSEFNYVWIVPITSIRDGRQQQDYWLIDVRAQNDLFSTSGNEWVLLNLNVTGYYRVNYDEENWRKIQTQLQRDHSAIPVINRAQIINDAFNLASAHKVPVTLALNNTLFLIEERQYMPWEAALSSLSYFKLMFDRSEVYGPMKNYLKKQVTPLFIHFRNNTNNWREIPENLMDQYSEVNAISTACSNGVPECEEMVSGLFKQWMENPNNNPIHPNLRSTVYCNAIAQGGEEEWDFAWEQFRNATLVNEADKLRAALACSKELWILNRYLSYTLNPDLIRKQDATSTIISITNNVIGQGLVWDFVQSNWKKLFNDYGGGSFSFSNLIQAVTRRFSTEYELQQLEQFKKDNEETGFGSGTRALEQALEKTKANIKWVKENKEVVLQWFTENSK
Data set [5] can be described thus: Chemical stability of the compound. The format is physicochemical.

Where a name gives a salt, the structure may show the parent alone. Calls of active or inactive are those of the source. The calls are words filed in the database; no cut-off is given here.

As for `NC1Cc2ccccc2CC1=O` (configuration not stated), the IC50 was > 1000 µM in data set [1] and 130 µM in data set [3]. In addition, the inhibition result in data set [2] was “inactive”. Moreover, in data set [4], the inhibition came out at 60%.
Regarding `CC(C)C[C@H](NC(=O)[C@@H](O)[C@H](N)Cc1ccccc1)C(=O)O` [UBENIMEX], in data set [3], the IC50 was found to be 0.0016 µM.
Take `N[C@H]1CCc2ccccc2C[C@H]1O` (relative stereo): the IC50 (in data set [3]; on Cytosol aminopeptidase) was > 1000 µM throughout.
Turning to `NC1Cc2ccccc2CCC1=O` (configuration not stated), the IC50 (in data set [1]; against Aminopeptidase N; in data set [3]; on Cytosol aminopeptidase) was > 1000 µM in each case.
For `NC1C(=O)Cc2ccccc21` (configuration not stated), the IC50 in data set [1] is > 1000 µM; in data set [3] it was 150 µM; against Cytosol aminopeptidase it was > 1000 µM.
On to `NC1CCc2ccccc2C/C1=N/O` (configuration not stated), for which the IC50 in data set [1] was > 1000 µM; against Aminopeptidase N it was 110 µM; in data set [3] it was 15 µM; on Cytosol aminopeptidase, > 1000 µM.
Consider `Cl.NC1CCc2ccccc2CC1=O` (configuration not stated), for which the results for the IC50 (in data set [1]; in data set [3]; against Cytosol aminopeptidase) were > 1000 µM, 900 µM and > 1000 µM, respectively. Besides, the inhibition in data set [2] was 60%. In data set [5], the Stability result was “Stable”. For the same compound, the Ki at Aminopeptidase N was found to be 1 µM.
As to `NC1CCCCCC1=O` (configuration not stated) [2-AMINOCYCLOHEPTANONE HYDROCHLORIDE], the values for the half-inhibitory concentration (IC50) (against Aminopeptidase N; in data set [3]; at Cytosol aminopeptidase) were 310 µM, 350 µM and > 100 µM, respectively.

What is called IC50 is the concentration that inhibits the measured activity by half. A low value points to greater potency in that assay. The term inhibition denotes how much of the control response was suppressed. One may read the Ki as a dissociation constant, usually derived from enzyme kinetics or from competition with a known ligand. A lower Ki goes with tighter binding.
